Measurements as given in ChEMBL document CHEMBL1811853, “Design and evaluation of 3-aminopyrazolopyridinone kinase inhibitors inspired by the natural product indirubin” (Bioorg Med Chem, 2011).
≈ marks a conversion by molar mass, not a printed value.

What was measured:
[1] = Inhibition of PKA at 30 uM by microfluidic mobility shift assay
In short: (§1)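 Single-concentration screen, singlicate, 30 uM final (diluted from 1 mM DMSO solutions), fluorescently tagged peptide substrate appropriate to each kinase, ATP at apparent Km for each protein. Phosphorylated and unphosphorylated peptides separated electrophoretically; conversion is the phosphorylated peak area over the sum of both peaks. No-inhibitor and no-ATP controls; H89 reference on each plate.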

[2] = molecular target: T1, Proto-oncogene tyrosine-protein kinase Src (Homo sapiens, UniProt P12931); experiment: Inhibition of SRC by microfluidic mobility shift assay
T1 sequence (P12931 2-536 limits assumed): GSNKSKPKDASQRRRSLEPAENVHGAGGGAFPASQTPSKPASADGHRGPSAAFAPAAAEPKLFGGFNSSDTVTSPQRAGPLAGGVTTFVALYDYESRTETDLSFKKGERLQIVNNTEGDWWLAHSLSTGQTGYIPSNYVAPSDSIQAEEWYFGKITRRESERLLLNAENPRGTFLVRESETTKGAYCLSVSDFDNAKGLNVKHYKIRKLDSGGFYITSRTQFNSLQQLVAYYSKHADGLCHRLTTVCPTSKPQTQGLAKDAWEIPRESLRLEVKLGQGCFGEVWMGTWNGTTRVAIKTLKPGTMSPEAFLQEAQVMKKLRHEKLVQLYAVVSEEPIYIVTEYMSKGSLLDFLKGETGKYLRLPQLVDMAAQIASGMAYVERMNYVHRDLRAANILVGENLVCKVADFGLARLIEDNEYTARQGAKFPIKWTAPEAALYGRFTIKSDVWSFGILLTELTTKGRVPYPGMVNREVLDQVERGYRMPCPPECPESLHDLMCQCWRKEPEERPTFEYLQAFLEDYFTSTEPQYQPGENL
In short: (§2)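 IC50 determined in the mobility shift format: a fluorescently tagged peptide substrate appropriate to each kinase, ATP at its apparent Km for each protein, and electrophoretic separation of phospho and unphosphorylated peptide. Percent conversion is the ratio of the phosphopeptide peak area to the total peak area. Controls were no inhibitor and no ATP.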

[3] = molecular target: Aurora kinase A (Homo sapiens, UniProt O14965); experiment: Inhibition of AurA by microfluidic mobility shift assay; in short: as §2
[4] = Inhibition of PKA by microfluidic mobility shift assay; in short: as §2
[5] = Aqueous solubility of the compound by HPLC analysis; assay type: physicochemical; details: water
In short: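 Solubility determined by HPLC measurement of the concentration in saturated aqueous solutions of the compounds.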

[6] = molecular target: Tyrosine-protein kinase ABL1 (Homo sapiens, UniProt P00519); experiment: Inhibition of ABL by microfluidic mobility shift assay; in short: as §2
Chain of Tyrosine-protein kinase ABL1 (P00519 whole entry): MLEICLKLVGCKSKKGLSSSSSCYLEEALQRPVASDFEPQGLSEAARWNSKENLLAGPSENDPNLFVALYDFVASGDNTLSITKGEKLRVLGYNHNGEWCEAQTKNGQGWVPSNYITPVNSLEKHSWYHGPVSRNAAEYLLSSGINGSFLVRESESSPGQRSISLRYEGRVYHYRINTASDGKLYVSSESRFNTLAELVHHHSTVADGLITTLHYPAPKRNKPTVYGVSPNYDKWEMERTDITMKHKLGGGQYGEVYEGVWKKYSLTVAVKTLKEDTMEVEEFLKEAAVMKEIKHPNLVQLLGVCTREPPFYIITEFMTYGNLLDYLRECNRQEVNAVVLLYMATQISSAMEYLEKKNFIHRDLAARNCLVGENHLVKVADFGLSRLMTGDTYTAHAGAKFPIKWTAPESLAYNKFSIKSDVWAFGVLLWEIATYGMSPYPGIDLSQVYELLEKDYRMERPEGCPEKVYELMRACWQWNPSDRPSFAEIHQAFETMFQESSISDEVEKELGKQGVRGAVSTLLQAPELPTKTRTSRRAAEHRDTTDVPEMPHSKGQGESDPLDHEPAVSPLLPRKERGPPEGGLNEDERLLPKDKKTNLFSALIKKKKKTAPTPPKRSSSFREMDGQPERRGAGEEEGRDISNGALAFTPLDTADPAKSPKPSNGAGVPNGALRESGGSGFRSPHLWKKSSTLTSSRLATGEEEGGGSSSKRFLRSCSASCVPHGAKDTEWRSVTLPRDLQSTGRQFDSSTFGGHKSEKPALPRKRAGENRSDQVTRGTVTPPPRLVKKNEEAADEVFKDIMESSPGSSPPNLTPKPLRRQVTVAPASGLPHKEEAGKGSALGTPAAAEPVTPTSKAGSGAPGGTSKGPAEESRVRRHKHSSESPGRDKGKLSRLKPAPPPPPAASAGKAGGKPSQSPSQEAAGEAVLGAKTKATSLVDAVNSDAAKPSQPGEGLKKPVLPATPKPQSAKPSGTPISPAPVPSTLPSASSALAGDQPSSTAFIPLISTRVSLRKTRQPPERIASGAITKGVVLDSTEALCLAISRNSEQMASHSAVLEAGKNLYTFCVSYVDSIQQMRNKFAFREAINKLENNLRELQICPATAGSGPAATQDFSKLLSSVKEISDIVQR

[7] = molecular target: Tyrosine-protein kinase Lck (Homo sapiens, UniProt P06239); experiment: Inhibition of LCK by microfluidic mobility shift assay; in short: as §2
[8] = molecular target: Insulin receptor (Homo sapiens) (UniProt P06213); experiment: Inhibition of INSR at 30 uM by microfluidic mobility shift assay; in short: as §1
Chain of Insulin receptor (Homo sapiens) (P06213 28-758 limits assumed): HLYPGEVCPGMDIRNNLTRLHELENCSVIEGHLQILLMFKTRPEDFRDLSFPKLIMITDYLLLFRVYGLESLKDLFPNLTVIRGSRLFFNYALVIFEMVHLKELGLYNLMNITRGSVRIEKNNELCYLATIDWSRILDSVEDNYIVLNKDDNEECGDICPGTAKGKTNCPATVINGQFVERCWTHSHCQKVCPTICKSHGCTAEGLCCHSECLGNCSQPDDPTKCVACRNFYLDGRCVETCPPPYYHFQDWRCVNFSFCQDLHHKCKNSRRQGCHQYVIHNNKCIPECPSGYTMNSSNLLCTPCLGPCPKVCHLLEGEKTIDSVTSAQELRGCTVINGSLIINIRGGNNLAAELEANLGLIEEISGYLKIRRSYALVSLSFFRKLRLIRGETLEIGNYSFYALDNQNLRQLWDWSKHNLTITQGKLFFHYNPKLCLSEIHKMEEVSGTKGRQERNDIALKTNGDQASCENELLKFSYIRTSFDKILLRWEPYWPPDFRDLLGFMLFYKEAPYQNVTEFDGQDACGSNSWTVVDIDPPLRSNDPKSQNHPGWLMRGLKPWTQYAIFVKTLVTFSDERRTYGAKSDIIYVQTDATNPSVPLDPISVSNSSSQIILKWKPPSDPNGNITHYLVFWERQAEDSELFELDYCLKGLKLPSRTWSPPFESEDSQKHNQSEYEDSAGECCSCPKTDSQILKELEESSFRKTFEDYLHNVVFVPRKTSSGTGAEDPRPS
Chain of Insulin receptor (Homo sapiens) (P06213 763-1382 limits assumed): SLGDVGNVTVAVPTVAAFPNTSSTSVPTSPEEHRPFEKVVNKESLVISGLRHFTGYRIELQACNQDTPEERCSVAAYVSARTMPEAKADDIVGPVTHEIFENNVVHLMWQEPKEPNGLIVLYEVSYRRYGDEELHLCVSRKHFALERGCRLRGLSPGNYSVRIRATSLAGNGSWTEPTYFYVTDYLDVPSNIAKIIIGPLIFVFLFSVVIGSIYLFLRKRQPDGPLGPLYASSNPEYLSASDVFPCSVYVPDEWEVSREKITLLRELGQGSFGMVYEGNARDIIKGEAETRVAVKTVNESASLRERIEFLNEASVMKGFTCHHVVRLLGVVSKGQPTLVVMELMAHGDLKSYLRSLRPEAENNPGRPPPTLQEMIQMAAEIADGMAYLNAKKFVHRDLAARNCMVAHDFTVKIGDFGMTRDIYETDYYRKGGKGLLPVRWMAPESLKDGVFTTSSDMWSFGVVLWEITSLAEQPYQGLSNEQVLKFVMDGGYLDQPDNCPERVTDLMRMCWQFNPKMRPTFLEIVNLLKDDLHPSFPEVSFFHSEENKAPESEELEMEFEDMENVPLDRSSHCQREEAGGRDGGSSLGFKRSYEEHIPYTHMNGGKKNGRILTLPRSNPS

[9] = molecular target: T2, Serine/threonine-protein kinase Chk1 (Homo sapiens) (UniProt O14757); experiment: Inhibition of CHK1 at 30 uM by microfluidic mobility shift assay; in short: as §1
T2 sequence (whole entry): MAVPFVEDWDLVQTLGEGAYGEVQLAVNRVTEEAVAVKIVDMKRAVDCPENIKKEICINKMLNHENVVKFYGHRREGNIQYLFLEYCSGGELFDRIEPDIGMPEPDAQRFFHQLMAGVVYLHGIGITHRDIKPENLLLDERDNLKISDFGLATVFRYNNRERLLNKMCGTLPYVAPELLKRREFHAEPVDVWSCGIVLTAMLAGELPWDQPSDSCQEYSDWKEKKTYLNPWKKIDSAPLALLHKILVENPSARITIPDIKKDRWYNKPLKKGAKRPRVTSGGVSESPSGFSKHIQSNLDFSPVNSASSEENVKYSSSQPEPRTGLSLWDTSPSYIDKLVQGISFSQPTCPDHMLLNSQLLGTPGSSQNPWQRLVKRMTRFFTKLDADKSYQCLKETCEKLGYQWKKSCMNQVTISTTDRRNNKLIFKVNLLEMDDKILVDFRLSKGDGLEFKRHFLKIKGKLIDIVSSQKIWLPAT

[10] = molecular target: T3, Serine/threonine-protein kinase Chk2 (Homo sapiens, UniProt O96017); experiment: Inhibition of CHK2 by microfluidic mobility shift assay; in short: as §2
T3 sequence (O96017 whole entry): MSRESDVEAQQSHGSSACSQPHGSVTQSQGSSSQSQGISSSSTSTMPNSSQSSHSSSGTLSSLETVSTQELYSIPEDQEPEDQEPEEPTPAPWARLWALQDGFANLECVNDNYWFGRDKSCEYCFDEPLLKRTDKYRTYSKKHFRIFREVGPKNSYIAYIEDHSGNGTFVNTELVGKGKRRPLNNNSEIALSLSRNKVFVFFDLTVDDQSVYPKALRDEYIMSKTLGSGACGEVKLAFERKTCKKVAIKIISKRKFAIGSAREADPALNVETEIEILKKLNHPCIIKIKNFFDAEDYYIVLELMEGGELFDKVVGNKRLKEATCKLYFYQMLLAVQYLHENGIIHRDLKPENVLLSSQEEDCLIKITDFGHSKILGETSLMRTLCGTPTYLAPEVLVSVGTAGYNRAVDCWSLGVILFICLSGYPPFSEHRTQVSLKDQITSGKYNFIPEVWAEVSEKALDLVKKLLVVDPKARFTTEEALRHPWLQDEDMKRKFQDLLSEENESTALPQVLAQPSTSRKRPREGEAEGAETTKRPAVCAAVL

[11] = molecular target: Serine/threonine-protein kinase Chk1 (Homo sapiens, UniProt O14757); experiment: Inhibition of CHK1 by microfluidic mobility shift assay; in short: as §2
[12] = molecular target: T1, Proto-oncogene tyrosine-protein kinase Src; experiment: Inhibition of SRC at 30 uM by microfluidic mobility shift assay; in short: as §1
[13] = molecular target: T4, Tyrosine-protein kinase Lyn (Homo sapiens, UniProt P07948); experiment: Inhibition of LYN at 30 uM by microfluidic mobility shift assay; in short: as §1
Target sequence in this assay (P07948 2-512 limits assumed): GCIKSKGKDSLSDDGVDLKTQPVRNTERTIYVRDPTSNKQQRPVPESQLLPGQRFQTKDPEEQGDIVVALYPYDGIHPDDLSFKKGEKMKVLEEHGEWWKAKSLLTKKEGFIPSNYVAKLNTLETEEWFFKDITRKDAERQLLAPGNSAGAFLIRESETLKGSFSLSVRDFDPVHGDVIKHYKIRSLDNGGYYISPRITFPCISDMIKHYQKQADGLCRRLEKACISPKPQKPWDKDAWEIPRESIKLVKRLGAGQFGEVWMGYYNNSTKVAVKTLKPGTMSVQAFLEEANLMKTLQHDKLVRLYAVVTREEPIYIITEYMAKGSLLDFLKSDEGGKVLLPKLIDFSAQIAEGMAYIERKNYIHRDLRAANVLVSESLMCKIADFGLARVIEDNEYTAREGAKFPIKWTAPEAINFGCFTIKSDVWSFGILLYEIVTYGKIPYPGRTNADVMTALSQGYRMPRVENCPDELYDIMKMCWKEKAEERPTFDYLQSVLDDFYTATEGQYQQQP

[14] = molecular target: T4, Tyrosine-protein kinase Lyn; experiment: Inhibition of LYN by microfluidic mobility shift assay; in short: as §2
Target sequence in this assay (P07948 whole entry): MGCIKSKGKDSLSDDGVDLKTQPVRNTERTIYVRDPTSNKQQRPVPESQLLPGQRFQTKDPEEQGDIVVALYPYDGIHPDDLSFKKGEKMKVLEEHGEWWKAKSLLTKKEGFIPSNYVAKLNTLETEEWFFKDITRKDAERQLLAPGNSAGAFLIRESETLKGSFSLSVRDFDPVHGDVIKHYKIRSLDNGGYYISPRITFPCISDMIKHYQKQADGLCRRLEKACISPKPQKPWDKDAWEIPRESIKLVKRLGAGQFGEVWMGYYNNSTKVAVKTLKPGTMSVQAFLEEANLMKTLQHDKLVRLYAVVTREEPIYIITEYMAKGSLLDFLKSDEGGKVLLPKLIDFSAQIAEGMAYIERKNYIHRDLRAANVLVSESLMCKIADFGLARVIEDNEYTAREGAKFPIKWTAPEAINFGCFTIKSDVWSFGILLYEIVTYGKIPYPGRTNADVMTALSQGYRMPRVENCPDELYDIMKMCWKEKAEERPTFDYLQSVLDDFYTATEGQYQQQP

[15] = molecular target: Tyrosine-protein kinase Fyn (Homo sapiens, UniProt P06241); experiment: Inhibition of FYN by microfluidic mobility shift assay; in short: as §2
[16] = molecular target: Casein kinase I isoform delta (Homo sapiens, UniProt P48730); experiment: Inhibition of CK1delta by microfluidic mobility shift assay; in short: as §2
Chain of Casein kinase I isoform delta (P48730 whole entry, canonical isoform): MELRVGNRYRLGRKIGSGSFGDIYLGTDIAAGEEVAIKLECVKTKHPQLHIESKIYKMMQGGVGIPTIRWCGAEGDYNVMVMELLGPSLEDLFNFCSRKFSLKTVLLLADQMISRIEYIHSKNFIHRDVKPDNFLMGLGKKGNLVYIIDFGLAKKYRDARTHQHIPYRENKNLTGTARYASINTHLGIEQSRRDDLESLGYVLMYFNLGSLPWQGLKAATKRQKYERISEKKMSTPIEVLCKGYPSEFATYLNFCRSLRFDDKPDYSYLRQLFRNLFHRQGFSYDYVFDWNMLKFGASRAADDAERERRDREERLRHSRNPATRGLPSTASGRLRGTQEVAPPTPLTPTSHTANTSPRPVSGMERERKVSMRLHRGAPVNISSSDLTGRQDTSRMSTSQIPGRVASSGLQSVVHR

[17] = molecular target: T5, MAP kinase-activated protein kinase 5 (Homo sapiens) (UniProt Q8IW41); experiment: Inhibition of PRAK1 at 30 uM by microfluidic mobility shift assay; in short: as §1
T5 sequence (whole entry): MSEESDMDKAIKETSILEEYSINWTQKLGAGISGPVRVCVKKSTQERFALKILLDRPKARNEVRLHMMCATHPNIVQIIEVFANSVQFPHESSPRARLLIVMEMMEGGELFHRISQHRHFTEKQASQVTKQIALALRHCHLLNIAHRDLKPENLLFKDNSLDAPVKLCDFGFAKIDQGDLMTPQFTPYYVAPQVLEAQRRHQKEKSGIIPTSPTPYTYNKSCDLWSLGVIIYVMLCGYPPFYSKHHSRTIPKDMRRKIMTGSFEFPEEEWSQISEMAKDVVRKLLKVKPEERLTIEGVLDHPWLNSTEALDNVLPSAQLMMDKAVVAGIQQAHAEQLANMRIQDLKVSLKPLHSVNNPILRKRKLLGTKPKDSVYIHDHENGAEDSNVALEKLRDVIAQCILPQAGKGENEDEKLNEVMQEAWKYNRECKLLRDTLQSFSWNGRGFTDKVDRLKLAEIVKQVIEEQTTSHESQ

[18] = molecular target: MAP kinase-activated protein kinase 2 (Homo sapiens, UniProt P49137); experiment: Inhibition of MAPKAPK2 by microfluidic mobility shift assay; in short: as §2
[19] = molecular target: T3, Serine/threonine-protein kinase Chk2; experiment: Inhibition of CHK2 at 30 uM by microfluidic mobility shift assay; in short: as §1
[20] = system: MCF7; experiment: Growth inhibition of human MCF7 cells; assay type: functional

Question: With `CN1CCN(c2ccc(-c3cc4c(c(N)nn4C)c(=O)[nH]3)cc2)CC1` as the compound, how does the inhibition [1] read?
Answer: 81%

Question: And the IC50 [2]?
Answer: 7.7 µM

Question: And the IC50 [3]?
Answer: 33 µM

Question: And the IC50 [4]?
Answer: 5.2 µM

Question: And the solubility [5]?
Answer: 55 µg/mL (≈ 163 µM)

Question: What about the IC50 [6] of the same compound?
Answer: 7.8 µM

Question: What about the IC50 [7] of the same compound?
Answer: 18 µM

Question: And the inhibition [8]?
Answer: 9%

Question: And the inhibition [9]?
Answer: 67%

Question: And the IC50 [10]?
Answer: 34 µM

Question: And the IC50 [11]?
Answer: 24 µM

Question: What about the inhibition [12] of the same compound?
Answer: 80%

Question: And the inhibition [13]?
Answer: 54%

Question: And the IC50 [14]?
Answer: 14 µM

Question: What about the IC50 [15] of the same compound?
Answer: 17 µM

Question: And the IC50 [16]?
Answer: 39 µM

Question: And the inhibition [17]?
Answer: 26%

Question: And the IC50 [18]?
Answer: 35 µM

Question: What about the inhibition [19] of the same compound?
Answer: 53%

Question: For `Cc1cc2[nH]nc(N)c2c(=O)[nH]1`, which inhibition [1] is on record?
Answer: 57%

Question: What about the solubility [5] of the same compound?
Answer: 1640 µg/mL (≈ 9960 µM)

Question: What about the inhibition [8] of the same compound?
Answer: -2%

Question: And the inhibition [9]?
Answer: 7%

Question: And the inhibition [12]?
Answer: 14%

Question: What about the inhibition [13] of the same compound?
Answer: 3%

Question: And the inhibition [17]?
Answer: 8%

Question: And the inhibition [19]?
Answer: 27%

Question: Which results are given for `Nc1c2c(=O)[nH]c(-c3ccccn3)cc2nn1-c1ccccc1`?
Answer: inhibition [1]: 0%; inhibition [8]: 4%; GI50 [20]: 210 nM; inhibition [9]: 7%; inhibition [12]: 98%; inhibition [13]: 97%; inhibition [17]: 2%; inhibition [19]: 3%

Question: With `COC(=O)CCc1c(C)[nH]c(=O)c2c(N)nn(C)c12` as the compound, how does the inhibition [1] read?
Answer: 3%

Question: And the solubility [5]?
Answer: 469 µg/mL (≈ 1770 µM)

Question: What about the inhibition [8] of the same compound?
Answer: 3%

Question: And the inhibition [9]?
Answer: 2%

Question: What about the inhibition [12] of the same compound?
Answer: 13%

Question: And the inhibition [13]?
Answer: 6%

Question: What about the inhibition [17] of the same compound?
Answer: 2%

Question: And the inhibition [19]?
Answer: -1%
